Broadly, the apparent Kd is the concentration giving half-maximal binding under the conditions of the assay.

The test system of this data set is MS2 coat protein. Briefly: apparent Kd, MS2 coat protein; higher = weaker binding; RNA-MaP array; FMN 200 µM where present. The essentials:
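Green signal from SNAP-549-labelled MS2 coat protein was normalised to red-channel RNA signal and to the median Fmax of control clusters. The protein was titrated from 0.7 or 1.5 nM, doubling to 3 µM, without and then with constant ligand, over designs transcribed by stalled E. coli RNA polymerase on Illumina sequencing-chip clusters, in 100 mM Tris-HCl pH 7.5, 80 mM KCl, 4 mM MgCl2, BSA, DTT, yeast tRNA and Tween-20. The apparent Kd is the median of filtered per-cluster binding-curve fits.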

Where [1] appears, read: designed as: OFF switch for flavin mononucleotide, no ligand.
Where [2] appears, read: ligand present: flavin mononucleotide, designed as: OFF switch for flavin mononucleotide.
[3] abbreviates: designed as: ON switch for flavin mononucleotide, no ligand.
Setting [4] is: ligand present: flavin mononucleotide, designed as: ON switch for flavin mononucleotide.

As for “GCACUUAUAUUUGAACCGAUUCGAACAUGAGGAUCACCCAUGUAGGAUAUGCUAAAAGUUGUGAUGCAGAAGGACAUUAAGUGC”, the “apparent Kd” value was found to be 5.44 nM under setting [1] and 6.74 nM under setting [2]. For “GGGUGACAUGAGGAUCACCCAUGUCAGGAUAUGAUACUAUGUACUUCGGUACAUAGUAUCAGAAGGGACAUCAU”, in that order: 284 nM and 29.9 nM. In the same order, the values of “GCCUCACAUGAGGAUCACCCAUGUCAGGAUAUAGGAGACGGCAGAAAUCCUGCCAUCGCUAGAAGGGACUGGCA” are 23.9 nM and 105 nM. In the case of “CGCUAGGAUGGGUCUAAUGGACCUCAGGAUAUGCUUGUACAUGAGGAUCACCCAUGUAAUAUUGUGCAGAAGGGAGGAUCCACG”, the “apparent Kd” value reads like this: under setting [3], 18.9 nM; under setting [4], 6.56 nM. For the sequence “CGAGAUACGCUCGUCCGAAAGGAACAUGAGGAUCACCCAUGUAGAAGGCGAUCCGCAACUCGGAUUGAGGAUAUAUACUGCAGA”, the “apparent Kd” value reads like this: under setting [1], 139 nM; under setting [2], 91.2 nM. In the same order, the values of “GGGCCGUAGUAGAAGGGAUAUACGAUAGGUAUAUCAGGAUAUACAUGAGGAUCACCCAUGUUCUAACAGUGAUGGUCCUCCCUA” are 173 nM and 374 nM. As for “AACAACCUAGGAUAUACAUGAGGAUCACCCAUGUUACUACUGGGUAAUCCCAAUUCGAGUAGAAGGAGGAUCAA”, the “apparent Kd” value under setting [1] worked out at 47.7 nM and the “apparent Kd” value under setting [2] was determined as 87 nM. In the same order, the values of “UGAUCGAGAGAUCUUAGAUUCUGGUAGGAUAUGCAACAGUUGCGCUUUACAUGAGGAUCACCCAUGUAGAAGGACUAGAGUCUA” are 5.86 nM and 6.1 nM. Regarding “AUCGUGUUAGGAUAUGCAUGUCGCUGGGUAGCUAGCGAUAGGCAGAAGGAACAUGAGGAUCACCCAUGUUCGGG”, the “apparent Kd” value turned out to be 158 nM under setting [1] and 78 nM under setting [2]. As for “UCCUUACUGGUCAGGAUAUACAGUCGCGGGUGGGUGUAGAAGGGACAUGAGGAUCACCCAUGUACGUUGCAGCC”, the “apparent Kd” value amounted to 40.6 nM under setting [1] and 40.9 nM under setting [2]. Take “AUACGAAAGAUAGGAUAUACUGAGGUUGAAUGGGUAGAAGGAUCGAUAGUGGAGAAGACAUGAGGAUCACCCAUGUUGUGGAUU”: the “apparent Kd” value by setting is: under setting [3], 681 nM; under setting [4], 217 nM. In the same order, the values of “CCGCUCGAGCAGAAGGCAAUGAGGGUUAUACAUUGAGGAUAUGCUACGUACGUGGUACAUGAGGAUCACCCAUGUAGCCUAUCU” are 788 nM and 93.4 nM. “UGAUCGAGAGAUCUUAGAUUCUGGUAGGAUAUACAUAUAGUAAUAUAGACAUGAGGAUCACCCAUGUAGAAGGACUAGAGUCUA”: the “apparent Kd” value by setting is: under setting [1], 6.9 nM; under setting [2], 8.65 nM. As for “AAAAUCUAUUGAGGAUAUCGUUAUCAAAGAUAAUGAGAAGGCAAACAAUCAUGAGGACAUGAGGAUCACCCAUGUUGUGACCAU”, the “apparent Kd” value is, setting by setting: under setting [3], 22.3 nM; under setting [4], 10.8 nM.

For the sequence “UACCUGAGGCCAAGCUUUAGGUAUACAUGAGGAUCACCCAUGUAGGAUAUGGUAGGCUUUGCUUACCAGAAGGACAUGUUAAUU”, the “apparent Kd” value by setting is: under setting [1], 19 nM; under setting [2], 64.9 nM. Turning to “CAUCUCCCUUUUACAUGAGGAUCACCCAUGUUUUCAUAUUGAGAGGAUAUCGUAUUUGGAAACAUCGAGAAGGCUCAUUUGUAU”, the “apparent Kd” value came to 536 nM under setting [3] and 175 nM under setting [4]. On to “GCAGCGUAUGUAGGAUAUCGGUCAGUUUCUGAUCGAGAAGGACAUGAGGAUCACCCAUGUAAAUUACCGACUUUGUCGGGUUGC”, for which the “apparent Kd” value under setting [1] turned out to be 10.2 nM and the “apparent Kd” value under setting [2] was found to be 20.1 nM. “GGUACCAUCGCAGGAUAUGCUAGGGUUUCCUUAGCAGAAGGGUGAUAACAUGAGGAUCACCCAUGUGGUACCGGGCGUGAGCCC”: the “apparent Kd” value under setting [3] was 95 nM and the “apparent Kd” value under setting [4] is 1160 nM. For the sequence “AAAAAAAAAAGGCAGGAUAUCCAAAAAAAAACAUGAGGAUCACCCAUGUAAAAAAAAAAAAAAUGGGAGAAGGGUCAAAAAAAAAA”, the “apparent Kd” value is 88.8 nM under setting [3] and 34 nM under setting [4]. “GCAUGUGUGUAAGGAUAUGCAUCACUGAGAAAUUUAGUGAGGAAGAUCACAUGAGGAUCACCCAUGUAGAAGGUACACACGUGG”: the “apparent Kd” value by setting is: under setting [1], 9.3 nM; under setting [2], 54.5 nM. “GACUGGCAGCUAGGAUAUGGGCGAUCACAUGAGGAUCACCCAUGUCAACAUCAAAACAAGAUUAACCAGAAGGAGCCGCGGGUU”: the “apparent Kd” value runs as follows: under setting [3], 16.1 nM; under setting [4], 110 nM. For “ACCGUAUGAACAUGAGGAUCACCCAUGUAAACGGAAACGAAUGAGGAUAUCGAUAGCAAAGCUAUCGAGAAGGCAUGGGACGGU”, in that order: 64.5 nM and 26.8 nM.

For the sequence “UAUUGAUAAUAUUUUAACAUGAGGAUCACCCAUGUCGCUAGACAGGAUAUAUUUUAUUUGUUUAAGUAGAAGGGUCGCAGAUUU”, the “apparent Kd” value under setting [3] amounted to 150 nM and the “apparent Kd” value under setting [4] is 130 nM.

For the sequence “UCAUUUUACACAGGAUAUAUUCAUAUACAGUUGUUUGGCUCUUACAUGUUAGUAGAAGGGUGCAACAUGAGGAUCACCCAUGUA”, the “apparent Kd” value is, setting by setting: under setting [3], 279 nM; under setting [4], 274 nM. Turning to “AGGUUGGGAGGAUAUCCAAUAUAUGACAUGAGGAUCACCCAUGUUUCCACUCGUACCUCCGGAGAAGGCCCUUCCA”, the “apparent Kd” value stood at 21.7 nM under setting [1] and 23 nM under setting [2]. On to “GGUUGUCAUCGUCAUCCUUUCGGUACAUGAGGAUCACCCAUGUAGGAUAUGCUGCUCUCGGUGUGGCAGAAGGGCGUGUGUGUU”, for which the “apparent Kd” value under setting [1] came out at 24.4 nM and the “apparent Kd” value under setting [2] stood at 39.5 nM. For “GCGACGAAAGUCGAACGAUGUAGCAGAAGGACAUGAGGAUCACCCAUGUCAGCUGUAACAGCCAUGUAGGAUAUGCUACAUCGC”, in that order: 4.19 nM and 5.42 nM. In the case of “GGAGCACACAUUAACAUGAGGAUCACCCAUGUCAAAAGACAUGAGGAUAUGGAUCCGAAAAGCAUCCAGAAGGCAUGGUGCUCC”, the “apparent Kd” value was determined as 567 nM under setting [3] and 184 nM under setting [4]. On to “UCUCGACAUGAGGAUCACCCAUGUCAGGAUAUUGUGUUUGAGGUUUUUUACCUUUUGGCAAGAAGGGAUGUGUG”, for which the “apparent Kd” value by setting is: under setting [1], 27.5 nM; under setting [2], 28.9 nM. In the same order, the values of “ACAUGAGGAUCACCCAUGUAUUUGUAGGAUAUACUCUAUUGUUUAUUACUCUAGUUAAUAUGUUUGUAGAAGGACAUUACAUGA” are 7.94 nM and 10.8 nM. As for “CUGAAUAGAGGAUAUUGUACUGCUGACAUGAGGAUCACCCAUGUAUGUUAACUCGGCCGUCGAGAAGGCUAACAUA”, the “apparent Kd” value reads like this: under setting [1], 42.8 nM; under setting [2], 26.7 nM. Regarding “GGGUACAUCGGAGGAUAUCAUGAAAAUACAUGAGGAUCACCCAUGUCGAUGGAGACAUCGGAGAUUGAGAAGGCCGAUGUACCG”, the “apparent Kd” value is, setting by setting: under setting [3], 11.9 nM; under setting [4], 6.01 nM. Take “GGGUACAACGGAGGAUAUCAUGUAAAUACAUGAGGAUCACCCAUGUCGAUGGAGACAUCGGAGAUUGAGAAGGCCGAUGUACCG”: the “apparent Kd” value under setting [3] stood at 160 nM and the “apparent Kd” value under setting [4] was 8.88 nM.

Consider “AGAUAACACCAGAAGGACAUGAGGAUCACCCAUGUAGGAUAUGGGCAUCACUCGAGAAAGAAAAGACCAAAUGGACACAUGGUC”, for which the “apparent Kd” value by setting is: under setting [3], 162 nM; under setting [4], 12.8 nM.

Consider “CACUCACAUGAGGAUCACCCAUGUCCUAGCAGGUCAGGAUAUAGCUCGGAUGCGUUGAGUCUAGAAGGGACAGGUU”, for which the “apparent Kd” value is, setting by setting: under setting [3], 184 nM; under setting [4], 63.6 nM. With “UAUAUAUAGGCAGGAUAUACAUGAAUAUAUAAUAUAUUAUAUAAUAUAACAUGAGGAUCACCCAUGUAGAAGGGCCAUAAUAUA”, the “apparent Kd” value amounted to 67 nM under setting [1] and 106 nM under setting [2]. On to “GGGUACAUCGGAGGAUAUCAUGUAAAUACAUGAGGAUCACCCAUGUCGGUGGAGACAUCGGAGAUUGAGAAGGCCGAUGUACCG”, for which, under setting [4], the “apparent Kd” value amounted to 12.7 nM.

For the sequence “GCGUCAGGAGGAUAUACAUGAGGAUCACCCAUGUAACACGGGAUCGUCGUUUAGUAGAGUAGAAGGCCUAUUGU”, the “apparent Kd” value is 64.1 nM under setting [1] and 106 nM under setting [2].

In the case of “GCAUGUGUAUAAGGAUAUGCAUCACUGAGAAAUUUAGUGAGGAAGAUCACAUGAGGAUCACCCAUGUAGAAGGUAUACACGUGC”, the “apparent Kd” value is, setting by setting: under setting [1], 7.32 nM; under setting [2], 52.3 nM. In the same order, the values of “UGUCGGAGCAGAGGAUAUUACAUGAGGAUCACCCAUGUAUGAACCAAUAGCUGGAAACAGCAAUGUAAGAAGGCUGCUCGGACA” are 12.6 nM and 187 nM.

For the sequence “AACAAUAAGGAGGAUAUCGUAUCGGAAACGAUACGAGAAGGCUUAACAUGAGGAUCACCCAUGUUCCUCAAUAA”, the “apparent Kd” value came out at 31.6 nM under setting [1] and 60 nM under setting [2]. “CAAUUGGCACAGAAGGGUGACAUGAGGAUCACCCAUGUAGCGUGGCACUCAGGAGAAGCCACGCCACAGGAUAUGUGCGGGCAC”: the “apparent Kd” value came to 34.6 nM under setting [3] and 41.6 nM under setting [4]. Take “AUGUUGUCAGGAUAUCUUACAUAACAAUCGUUGUUACCAUUGGAGAAGGGACAUGAGGAUCACCCAUGUUAGCC”: the “apparent Kd” value under setting [1] is 20.8 nM and the “apparent Kd” value under setting [2] was found to be 23 nM. On to “GGAGCACACAUUAACAUGAGGAUCACCCAUGUCAAAAGACAUGAGGAUAUGGAUCCGAAAAGGAUCCAGAAGGCAUAGUGCUCC”, for which the “apparent Kd” value was 301 nM under setting [3] and 15.7 nM under setting [4].

Regarding “CUUUUGUGAGGAUAUCAGUAGUAAUACAAUAGUAUUACUACUGAGAAGGCACAUGAGGAUCACCCAUGUUUCUC”, the “apparent Kd” value runs as follows: under setting [1], 42.4 nM; under setting [2], 121 nM. In the same order, the values of “CGAGAGGCAGGAUAUAGUAUUUGCGACAUGAGGAUCACCCAUGUAUAUACAGUCGCUCCGUUAGAAGGGCCAUUUC” are 22.8 nM and 33.2 nM. For “GUCAUACAUGAGGAUCACCCAUGUGAGGAUAUGAGUGGUGCUGAUAGGUCGGCACCACUCAGAAGGCGCAUGAU”, in that order: 77.1 nM and 293 nM. For “CAGACCUACGCAGGAUAUCUUGGGUGUUUCAUGGCAAGAGUCGGUACAUGAGGAUCACCCAUGUAAGAGAAGGGCGUUGCUAAA”, in that order: 404 nM and 83 nM.

(Values after the EternaBench riboswitch data.)
